High-throughput results from PubChem BioAssay.
Diaph inh CS – counter-screen for diaphorase-based assays: diaphorase inhibitors and chemical oxidizers. 190,000 compounds, 0.69% hits. inhibition, % at 20 µM. AID 1217. diaphorase resazurin-to-resorufin fluorescence, NADH, 16 min; bacterial (C. kluyveri) enzyme, not human;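 active means primary screen inhibition at 20 µM above a set limit, cut at about 50% in these data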;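 further: plate controls were DMSO with full reaction for no effect and wells lacking NADH for full effect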
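Benchmarks: positive control wells lacking NADH, neutral wells with DMSO only. System: bacterial diaphorase enzyme (C. kluyveri). Input: 0.14 U/mL diaphorase, enzyme working solution. Detection: resorufin fluorescence, excitation 544 nm, emission 590 nm. Times: 16-min room-temperature incubation before reading.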
Diaph act CS – activates diaphorase or chemically reduces, flagging diaphorase assay artifacts. Diaphorase/resazurin coupled assay, resorufin fluorescence, 16 min; stronger effect = higher value; 1 = vehicle wells, 0 = NADH-free wells. activation factor at 20 µM. 190,000 compounds, 0.005% hits;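 active means diaphorase activity raised at least twofold by the compound at 20 µM; inactive means activation factor below 2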
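Material: purified diaphorase enzyme from Clostridium kluyveri; Also added: 0.114 mM NADH and 0.1 mM resazurin, final amounts; Doses: single compound dose of 20 µM, 1% DMSO final; Times: 16 min enzyme reaction, ambient temperature; Detection: resorufin fluorescence, excitation 544 nm, emission 590 nm; Measure: increased resorufin signal from activators or reducing compounds.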
Lmaj promast – Leishmania major promastigote growth inhibition; inhibition, % at 10 µM; 200,000 compounds, 9% hits; Leishmania major promastigotes, resazurin fluorescence viability; AID 1063;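 further: promastigotes grown with compound for 44 hours at 28 °C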
PfG6PD inh – PfG6PD (Plasmodium falciparum) enzyme inhibition. PfGluPho enzyme, NADPH resazurin-diaphorase fluorescence. inhibition, % at 20 µM. 350,000 compounds, 0.78% hits. AID 504690;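 active means inhibition reaching at least a set limit at 20 µM in the primary screen, cut at about 59% in these data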;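 further: 0% = DMSO wells with substrate and 100% = DMSO wells lacking glucose-6-phosphate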
G6PDH counter – counter-screen for G6PDH assay hits: L. mesenteroides G6PDH inhibition; Purified L. mesenteroides G6PDH, diaphorase/resazurin coupled fluorescence, 45 min; inhibition, % at 5 µM; 200,000 compounds, 0.12% hits; AID 1020
DTT redox prof – compounds producing H2O2 with reducing agent – biochemical, NIH compound library profiling, artefact control for MLSCN library redox annotation, primary screen; DTT-dependent redox cycling H2O2, phenol red/HRP absorbance; 100% = 100 µM peroxide control, 0% = buffer; activation, % at 10 µM; 200,000 compounds, 0.03% hits; AID 878;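 active means activation of at least 50% relative to the plate's high and low controls in the primary single-dose screen; inactive means activation below 50%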;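 further: compound incubated with DTT at 0.8 mM final as the reducing agent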
Starred values were filed as active, the others as inactive; . = not tested or not shown. The full list was thinned out, with hits kept by preference. Unless noted, no stated cut-off is given here; in the data, active means inhibition above about 50%; inactive means the rest.

SMILES | Diaph inh CS | Diaph act CS | Lmaj promast | PfG6PD inh | G6PDH counter | DTT redox prof
COc1ccc(C(=O)/C=C/c2cn(CC(O)CN3CCOCC3)c3ccccc23)cc1 (stereo not drawn) | 24 | 0.8 | 37 | 32 | -46 | 1
CC(OC(=O)c1ccc2c(c1)OCO2)C(=O)NC1CCCCC1 (stereo not drawn) | . | . | . | -1 | . | .
Cc1c(Br)c(=O)oc2c(Br)c(O)ccc12 | 5 | 0.9 | 4 | 1 | 0 | -2
CCOc1ccc(CN2CCN(CCCn3cccn3)CC2CCO)cc1 (stereo not drawn) | -19 | 1.2 | 92* | -7 | 7 | 0
O=C1CC(=O)N(Cc2ccco2)C(=S)N1 | 68* | 0.3 | -8 | -4 | 4 | 0
CC(=O)NCC(=O)OCc1ccc([N+](=O)[O-])cc1 | -1 | 1 | -4 | -6 | 14 | 0
CCOC(=O)c1c(-c2cccs2)csc1NC(=O)CN1CCOCC1 | 9 | 0.9 | 4 | 0 | -10 | -1
CCOC(=O)c1cnc2c(OC)cccc2c1N1CCN(c2ccccc2OC)CC1 | 12 | 0.9 | 63* | 25 | 1 | 0
Cc1nc(NC2=NCN(CCCN3CCOCC3)CN2)nc2c(C)cccc12 | -41 | 1.4 | 88* | -7 | -2 | 3
Cc1ccc(OCC(O)CN2CCN(CC(O)COC(C)C)CC2)c(C(C)(C)C)c1 (stereo not drawn) | 4 | 1 | 77* | 0 | 10 | 1
COc1ccccc1C(CC(=O)Nc1ccc(C)c(C)c1)c1ccc(OC(C)C)cc1 (stereo not drawn) | 4 | 1 | 51* | 4 | -15 | 1
O=C(CNc1ccccc1)N/N=C/c1cn(-c2ccccc2)nc1-c1ccccc1 | 12 | 0.9 | 69* | 0 | 13 | 1
Cc1ccc(C)c(N=Nc2ccc(O)c3ncccc23)c1 | 23 | 0.8 | 100* | -17 | 12 | 2
O=C(NCc1ccccn1)c1cc(-c2ccccc2Cl)nc2ccccc12 | 7 | 0.9 | 87* | 10 | 7 | 0
CCOC(=O)N1CCC(NC(=O)CCC(=O)N2CC(C)Oc3ccc(Cl)cc32)CC1 (stereo not drawn) | 14 | 0.9 | 0 | 5 | 12 | 0
c1cncc(CNc2cccc(-c3nc4ccccc4[nH]3)c2)c1 | -8 | 1.1 | 67* | 10 | 14 | 0
O=c1[nH]c(=S)[nH]cc1Oc1ccc(Cl)cc1 | . | . | . | -18 | . | .
CCOC(=O)c1c(NC(=O)C2=C(C)NC(=S)NC2c2ccc(CC)cc2)sc(C)c1C (stereo not drawn) | 11 | 0.9 | 85* | . | -2 | 0
Cc1ccc(C2C3=C(CC(C)(C)CC3=O)OC3=C2C(=O)CC(C)(C)C3)cc1 | 9 | 0.9 | 7 | -26 | 3 | -2
CC(=O)N1C[C@H]2CON(C)[C@H]2C[C@H]1c1ccc(-c2ccccc2)cc1 | . | . | . | -4 | . | .
CCOC(=O)C1CCC(CNCc2ccc(Cl)cc2)CC1 (stereo not drawn) | 6 | 0.9 | 92* | 5 | 2 | 0
Cc1c(Cl)cccc1NC(=S)N(Cc1cccnc1)Cc1ccccc1Cl | 15 | 0.8 | 95* | 9 | 0 | -3
CCCc1c(C(=O)N/N=C(\C)c2ccccn2)nnn1-c1nonc1N | . | . | . | 7 | . | .
O=C(c1ccoc1)N1CCN(c2cc(-c3ccccc3)nc3cc(-c4ccccc4)nn23)CC1 | . | . | . | 12 | . | .
CCCCn1c(C)cc2cc(O)ccc21 | 32 | 0.7 | 2 | 11 | 57* | -2
SMILES | Diaph inh CS | Diaph act CS | Lmaj promast | PfG6PD inh | G6PDH counter | DTT redox prof
CC[n+]1ccc(/C=C/c2ccc(N(C)C)cc2)c2ccccc21 | 22 | 0.8 | 100* | 20 | 15 | -1
CCOc1ccc2nc(NC(=O)CSc3nc(-c4ccccc4)c(C#N)c(=O)[nH]3)sc2c1 | 59* | 0.4 | -5 | -61 | 5 | -1
COc1cc(C(=O)OCc2ccc(C)cc2)cc(NC(=O)c2cccs2)c1OC | 14 | 0.9 | 55* | 7 | -6 | .
Cc1ccc(-c2cc(NC(=O)CCl)n(-c3ccccc3)n2)cc1 | 3 | 1 | 100* | 15 | -6 | 0
CC(=O)c1sc2nc(C)cc(C)c2c1N | 23 | 0.8 | 8 | 25 | -12 | 2
CCCCC(=O)Nc1cccc(NC(=S)NC(C)=O)c1 | 3 | 1 | -3 | 1 | -3 | 1
O=C(O)CC(NC(=O)Cc1ccc([N+](=O)[O-])cc1)c1ccc2c(c1)OCO2 (stereo not drawn) | 3 | 1 | -2 | -18 | 4 | -2
COc1ccc(/C(C)=N/NC(=O)c2cc(C)[nH]n2)c(OC)c1 | . | . | . | -24 | . | .
CC(C)(C)N=C1NC(=NC(C)(C)C)c2ccccc21 | 16 | 0.8 | 66* | -7 | -10 | 0
COc1ccc(-c2nc3c(c(=O)[nH]c(=O)n3Cc3ccccc3)n2Cc2ccccc2)cc1 | 0 | 1 | 99* | -2 | 13 | -1
O=c1cc(CN2CCN(C/C=C/c3ccccc3)CC2)c2cc(O)ccc2o1 | -2 | 1 | 51* | 3 | 2 | 0
O=C(NC(=S)N(CCc1ccccc1)CCc1ccccc1)c1ccco1 | 26 | 0.7 | 95* | -23 | -9 | 1
COC(=O)/C(=C/c1c[nH]c2ccccc12)[N+](=O)[O-] | -8 | 1.1 | 0 | 12 | 8 | -3
CCN(CC)S(=O)(=O)c1cccc(-c2cn3cc(C)ccc3n2)c1 | 12 | 0.9 | 85* | 40 | 4 | 0
CCC(C)c1ccc2oc(-c3ccc(NC(=O)c4ncn[nH]4)cc3)nc2c1 (stereo not drawn) | -16 | 1.2 | 65* | -6 | -32 | 0
COc1ccc(Oc2nnnn2-c2ccccc2)cc1 | 1 | 1 | -5 | -15 | -1 | 0
CN1C(=O)C(Cl)(Cl)C(=O)c2ccccc21 | 76* | 0.2 | -15 | 44 | 25 | -1
O=C(COC(=O)/C=C/c1ccc(S(=O)(=O)N2CCOCC2)cc1)Nc1ccccc1F | . | . | . | 1 | . | .
CCOc1ccc(NC(=O)c2ccncc2)cc1 | 16 | 0.8 | -2 | -8 | 4 | 0
COc1ccc(C(=O)NC(=S)N(Cc2ccccc2)Cc2ccccc2)cc1 | 14 | 0.9 | 90* | -7 | 4 | 2
C=CCN(c1ccccc1)S(=O)(=O)c1cccc(C(=O)NC2CCN(Cc3ccccc3)CC2)c1 | . | . | . | 7 | . | .
Clc1cccc(Cl)c1COn1nnc2ccccc21 | 8 | 0.9 | -2 | 26 | 0 | 2
CC(C)(C)c1ccccc1OCCCCN1CCCC1 | 14 | 0.9 | 99* | 27 | 6 | 0
